Data published in ChEMBL document CHEMBL4138275, “Taccalonolide Microtubule Stabilizers Generated Using Semisynthesis Define the Effects of Mono Acyloxy Moieties at C-7 or C-15 and Disubstitutions at C-7 and C-25” (J Nat Prod, 2018).
Active and inactive are the calls of the source. The calls are words filed in the database; no cut-off is given here.

Columns and labels:
HeLa [1] = test: Antiproliferative activity against human HeLa cells after 48 hrs by sulforhodamine B assay; assay type: functional, cell-based
How it was run: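 HeLa cells (STR-validated) grown in BME with 10% FBS and gentamycin, seeded 2500/well, left to adhere overnight, then exposed to compounds for 48 h. Cell density read by sulforhodamine B staining. IC50 is the concentration giving 50% inhibition of cell density versus vehicle, fitted by nonlinear regression. Mean of 3 or 4 experiments, each in triplicate, ±SD.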

NCI/ADR-RES [2] = test: Antitumor activity against human NCI/ADR-RES cells xenografted in athymic nude mouse administered via ip; assay type: functional, cell-based
HeLa [3] = test: Induction of microtubule stabilization in human HeLa cells assessed as formation of multiple aberrant mitotic spindle at 5 times IC50 after 18 hrs by indirect immunofluorescence assay; assay type: cell-based
How it was run: (§1)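 HeLa cells treated for 18 h at 5-fold each compound's own antiproliferative IC50, with EtOH as vehicle control. Mitotic and interphase microtubules stained by indirect immunofluorescence with a β-tubulin antibody and viewed by fluorescence microscopy.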

HeLa [4] = test: Induction of microtubule stabilization in human HeLa cells assessed as bundling of interphase microtubule at 5 times IC50 after 18 hrs by indirect immunofluorescence assay; assay type: cell-based; how it was run: as §1
[5] = Toxicity in ip dosed athymic nude mouse harboring tumor; assay type: organism-based; settings: in vivo
How it was run: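 Dose tolerance was assessed in tumor-bearing mice carrying drug-sensitive or drug-resistant xenografts, with compound given by ip injection. A cumulative maximal tolerated dose was determined.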

Sus scrofa [6] = species on record: Sus scrofa; test: Induction of porcine brain tubulin polymerization at 5 uM by turbidimetric method
How it was run: (§2)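 Compound or vehicle (1% EtOH) added; samples prepared on ice, then warmed to 37 °C to start polymerization. Rate and extent followed turbidimetrically at 340 nm.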

NCI/ADR-RES [7] = test: Antitumor activity against human NCI/ADR-RES cells xenografted in athymic nude mouse assessed as reduction in tumor growth at 40 ug administered intratumorally on day day 0, 3, 6, 10 and 14 measured on day 0 post dose; assay type: functional, cell-based
How it was run: (§3)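 NCI/ADR-RES tumor fragments implanted s.c. in flanks of female athymic nude mice. At about 250 mm3 (100−465 mm3), mice were grouped (n = 7−9). Tumors were injected directly with 200 μL on days 0, 3, 6, 10 and 14: 20 μg in 10% EtOH/PBS, paclitaxel 40 μg in 1% Cremophor/EtOH in PBS, or vehicle. Volume = length × width × height by calipers.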

NCI/ADR-RES [8] = test: Antitumor activity against human NCI/ADR-RES cells xenografted in athymic nude mouse assessed as reduction in tumor growth at 40 ug administered intratumorally on day 0, 3, 6, 10 and 14 measured on day 12 to 14 post dose; assay type: functional, cell-based; how it was run: as §3
NCI/ADR-RES [9] = test: Antitumor activity against human NCI/ADR-RES cells xenografted in athymic nude mouse assessed as reduction in tumor growth at 40 ug administered intratumorally on day 0, 3, 6, 10 and 14 measured up to 14 days during compound dosing; assay type: functional, cell-based; how it was run: as §3
Sus scrofa [10] = species on record: Sus scrofa; test: Induction of porcine brain tubulin polymerization at 5 to 20 uM by turbidimetric method; how it was run: as §2

Structure (SMILES)	IC50 (HeLa [1])	Activity (NCI/ADR-RES [2])	Activity (HeLa [3])	Activity (HeLa [4])	MTD [5]	Activity (Sus scrofa [6])	Activity (NCI/ADR-RES [7])	Activity (NCI/ADR-RES [8])	Activity (NCI/ADR-RES [9])	Activity (Sus scrofa [10])
CC(=O)O[C@@H]1[C@H]2[C@H]3[C@H]([C@H](OC(C)=O)[C@H](OC(C)=O)[C@]2(C)[C@H]2[C@H](C)[C@H]4O[C@]45OC(=O)[C@@](C)(O)[C@]5(C)[C@H]12)[C@]1(C)[C@H](C[C@@H]2O[C@@H]2[C@@H]1OC(C)=O)C(=O)[C@@H]3O	23 nM	Active	–	–	–	–	–	–	–	–
CC(=O)O[C@H]1[C@H]2[C@H]([C@@H]3[C@@H](OC(=O)C(C)(C)C)[C@@H]4[C@H]([C@H](C)[C@H]5O[C@]56OC(=O)[C@@](C)(O)[C@]46C)[C@@]3(C)[C@H]1OC(C)=O)[C@@H](O)C(=O)[C@H]1C[C@@H]3O[C@@H]3[C@H](OC(C)=O)[C@]21C	4.2 nM	–	Active	Active	< 10 mg/kg	–	–	–	–	–
CC(=O)O[C@H]1[C@H]2[C@H]([C@@H]3[C@@H](OC(=O)C(C)C)[C@@H]4[C@H]([C@H](C)[C@H]5O[C@]56OC(=O)[C@@](C)(O)[C@]46C)[C@@]3(C)[C@H]1OC(C)=O)[C@@H](O)C(=O)[C@H]1C[C@@H]3O[C@@H]3[C@H](OC(C)=O)[C@]21C	10.6 nM	–	Active	Active	< 10 mg/kg	Active	–	–	–	–
CC(=O)O[C@H]1C(=O)[C@@]2(C)[C@H]([C@H](OC(=O)c3ccccc3)[C@]3(O)C[C@H](OC(=O)[C@H](O)[C@@H](NC(=O)c4ccccc4)c4ccccc4)C(C)=C1C3(C)C)[C@]1(OC(C)=O)CO[C@@H]1C[C@@H]2O	–	–	–	–	–	–	inactive	Active	inactive	–
CC(=O)O[C@H]1[C@H]2[C@H]([C@@H]3[C@@H](OC(=O)C4CC4)[C@@H]4[C@H]([C@H](C)[C@H]5O[C@]56OC(=O)[C@@](C)(O)[C@]46C)[C@@]3(C)[C@H]1OC(C)=O)[C@@H](O)C(=O)[C@H]1C[C@@H]3O[C@@H]3[C@H](OC(C)=O)[C@]21C	27.5 nM	–	Active	Active	< 10 mg/kg	Active	–	–	–	–
CC(=O)O[C@H]1[C@H]2[C@H]([C@@H]3[C@@H](O)[C@@H]4[C@H]([C@H](C)[C@H]5O[C@]56OC(=O)[C@@](C)(O)[C@]46C)[C@@]3(C)[C@H]1OC(C)=O)[C@@H](O)C(=O)[C@H]1C[C@@H]3O[C@@H]3[C@H](OC(C)=O)[C@]21C	4.2 nM	inactive	–	–	–	–	–	–	–	Active
